# Screening data: PubChem, The Scripps Research Institute Molecular Screening Center
# A selection: hits, their analogues and other compounds. The true share with any hit is near 4%.
# TAAR1 antag: human TAAR1 antagonism | Q96RJ0 | CHO RD-HGA16 TAAR1, Fluo-8 calcium fluorescence, antagonist | inhibition, % at 3 µM | 360,000 tested, 1.5% active;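 active = inhibition above a per-plate cutoff, the mean inhibition of test compounds on that plate plus 3 SD, cut at about 49% in these data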;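 note: 0% = DMSO plus EC80 beta-PEA response and 100% = DMSO alone without agonist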
# Target sequence (Q96RJ0 whole entry, looked up): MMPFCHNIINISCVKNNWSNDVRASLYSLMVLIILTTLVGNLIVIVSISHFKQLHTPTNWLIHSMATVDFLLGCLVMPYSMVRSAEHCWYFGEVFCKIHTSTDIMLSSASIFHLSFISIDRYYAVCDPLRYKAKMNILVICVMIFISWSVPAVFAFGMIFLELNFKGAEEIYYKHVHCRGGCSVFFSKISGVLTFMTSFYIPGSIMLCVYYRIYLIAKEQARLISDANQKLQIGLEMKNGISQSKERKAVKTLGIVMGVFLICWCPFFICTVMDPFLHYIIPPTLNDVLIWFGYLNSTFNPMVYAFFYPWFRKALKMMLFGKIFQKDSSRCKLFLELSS
#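 Test system – hTAAR1-expressing CHO RD-HGA16 cells, Gα16-coupled · Reagent – β-PEA at EC80 concentration, post-compound challenge · Compound dosing – 3 µM, single point · Timing – 140 s kinetic read after compound, 140 s after agonist · Detection – Fluo-8 intracellular calcium dye fluorescence, real-time kinetic reads · Control set – DMSO and EC80 PEA controls · Repeats – n of 1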
# CHO parental Ca: counter-screen for OX1R antagonists: effect in parental CHO cells; parental CHO-K1, ATP-induced calcium, Fluo-8 fluorescence; inhibition, % at 5.6 µM; 330,000 tested, 0.63% active; AID 463079;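 active = inhibition above that plate's mean sample inhibition plus 3 SD, cut at about 26% in these data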;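 note: 0% = ATP-challenged DMSO wells and 100% = DMSO wells without ATP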
#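 Assay system: parental CHO cells; Read-out basis: percent inhibition of ATP-evoked calcium rise, normalized to controls; Benchmarks: ATP and no-ATP DMSO wells; Compound dosing: single nominal dose of 5.6 µM per compound; Signal: Fluo-8 calcium dye fluorescence; Also added: ATP as calcium-mobilizing challenge; Repeats: singlicate.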
# OX1R antag-1: antagonists of human orexin 1 receptor (OX1R). OX1R-expressing cells, FRET antagonist read-out. AID 485270. inhibition, % at 6.6 µM. 330,000 tested, 1.8% active; in the data active = inhibition mostly above about 38%, no sharp cut-off; inactive = mostly below about 40%;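 note: 0% = agonist challenge alone and 100% = reference antagonist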
# TAAR1 ag: human TAAR1 agonism | activation, % at 3 µM | AID 624467 | Q96RJ0 | CHO RD-HGA16 TAAR1, Fluo-8 calcium fluorescence; vehicle wells 0%, saturating PEA agonist 100% | 360,000 tested, 0.99% active;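 active = activation above the mean activation of all test compounds in the run plus 3 SD, cut at about 38% in these data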
#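 Test system: RD-HGA16 (CHO) cells co-expressing Gα16 and hTAAR1 | Doses: Single dose, 3 µM | Schedule: 17-24 h seeding, 75 min 37 °C dye, 30 min RT | Evaluation: % activation from peak over basal fluorescence ratio, DMSO-to-PEA scaled | Technique: Kinetic Fluo-8 calcium fluorescence | Benchmarks: Low control DMSO, high control PEA (EC100)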
# OX1R antag-2: human HCRTR1 antagonism | CHO/OX1R cells, Fluo-8 calcium fluorescence, orexin A | O43613 | inhibition, % at 5 µM | 330,000 tested, 0.43% active;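 active = inhibition above its plate's threshold, mean inhibition of all tested compounds on the plate plus 3 SD, cut at about 37% in these data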;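 note: 0% = orexin A challenge wells and 100% = SB-334867-A antagonist wells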
# TAAR1 ag conf: confirmation of human TAAR1 agonists. shares compounds with TAAR1 ag. CHO RD-HGA16 TAAR1, Fluo-8 calcium fluorescence; scaled: DMSO 0%, maximal phenethylamine 100%. activation, % at 3 µM. 2,400 tested, 82% active. AID 651783;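 active = activation above a cutoff set at the run's mean compound activation plus 3 SD, cut at about 39% in these data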
# Ga16 nonsel ag: nonselective agonism, TAAR1 counter-screen; shares compounds with TAAR1 ag; CHO-Ga16 parental, Fluo-8 calcium fluorescence; normalized to maximal ATP response, DMSO zero; activation, % at 3 µM; 2,400 tested, 50% active;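 active = activation above the run cutoff, the mean activation over all tested wells plus 3 SD, cut at about 12% in these data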;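 note: 0% = DMSO wells and 100% = maximal ATP response on the peak over basal ratio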
# TAAR1 desensitize: counter-screen for human TAAR1 agonists: agonists that desensitize TAAR1. shares compounds with TAAR1 ag. CHO RD-HGA16 hTAAR1, Fluo-8 calcium, beta-PEA response inhibition. inhibition, % at 3 µM. 2,400 tested, 46% active;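 active = inhibition above the run cutoff, the mean inhibition of all test compounds plus 3 SD, cut at about 49% in these data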;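 note: beta-PEA stimulus applied at its EC80; loss of beta-PEA calcium signal after compound pretreatment read as receptor desensitization; 0% = DMSO with beta-PEA at EC80 and 100% = DMSO alone without agonist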
# Ga16 nonsel ant: nonselective Ga16 antagonism, counter-screen; shares compounds with TAAR1 ag; CHO-Ga16 ATP-induced calcium, Fluo-8 fluorescence; inhibition, % at 3 µM; 2,400 tested, 39% active; AID 651952;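 active = inhibition above the plate's mean compound inhibition plus 3 SD, computed per plate, cut at about 22% in these data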;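 note: 0% = EC80 ATP with DMSO and 100% = DMSO wells without ATP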
# * hit, by the source's call; . = not tested or not shown.
SMILES,TAAR1 antag,CHO parental Ca,OX1R antag-1,TAAR1 ag,OX1R antag-2,TAAR1 ag conf,Ga16 nonsel ag,TAAR1 desensitize,Ga16 nonsel ant
COc1ccc(C(=O)NCC2CCN(C(=O)C(=O)c3cccs3)CC2)c(OC)c1,-12,.,.,0,.,.,.,.,.
CC(=O)c1ccc(N2CCN(C(=O)CCCn3c(=O)[nH]c4ccsc4c3=O)CC2)cc1,17,-12,13,2,-2,.,.,.,.
COc1ccc(S(=O)(=O)NCC(c2ccc3c(c2)OCO3)N2CCN(c3ccccc3)CC2)cc1 (stereo not given),-13,-21,5,2,-8,.,.,.,.
Cc1ccc(OCCN2C(=O)C(=O)c3cc(C)ccc32)cc1,-18,-7,2,-3,-17,.,.,.,.
Cc1cccc(/C=N\Nc2cn[nH]c(=O)c2Cl)c1,70*,-5,9,53*,-13,88*,-2,72*,0
Cc1ccc(NC(=S)NC(=O)Cc2ccccc2)c(O)c1,47,.,.,66*,.,73*,27*,43,24*
CCOc1ccc(NC2=NCC(=O)N2CCc2ccccc2)cc1,44,18,16,70*,26,81*,42*,82*,52*
Nc1nc(N)c2cc(CNc3ccc(Cl)c(Cl)c3)ccc2n1,53*,.,.,64*,.,80*,42*,74*,66*
CCC(CC)CN1CCC(CN2C(=S)NC[C@@H]2[C@@H](C)CC)CC1,-10,.,.,-1,.,.,.,.,.
Cc1c(C(=O)NCc2cccs2)sc(=O)n1Cc1ccc(S(=O)(=O)N(C)C)cc1,33,.,.,8,.,.,.,.,.
Cc1cc(C(=O)NCc2ccccc2Cl)c2ccccc2n1,13,-19,66,-3,-10,.,.,.,.
COC(=O)CCC(=O)OC1(C)C(=O)C=C2C=C(C3CC3)N(CC3CC3)C=C2C1=O (stereo not given),-16,-16,37,9,-14,.,.,.,.
CCc1ccccc1NC(=O)C1CCN(C(=O)c2ccc([N+](=O)[O-])cc2)CC1,-2,-4,25,9,-6,.,.,.,.
CCOC(=O)c1c(NC(=O)C(C)N2CCN(C(=O)c3ccco3)CC2)sc2c1CCCC2 (stereo not given),87*,60*,2,84*,66*,42*,37*,71*,59*
C[C@H]1[C@H](c2ccccc2)Oc2cccc(NCCc3ccccc3)c2S(=O)(=O)N1Cc1cccc(Cl)c1,1,.,.,40*,.,62*,9,17,12
O=C(/C=C/c1ccc([N+](=O)[O-])cc1)NCc1cccs1,-16,-4,56,9,-2,.,.,.,.
COc1cccc(-c2cc(C(=O)Nc3cnn(Cc4ccc(F)cc4)c3)no2)c1,47,-1,14,46*,-14,6,9,27,23*
Cc1ccc(-c2ccccc2NC(=O)CCl)o1,-15,-3,10,7,-16,.,.,.,.
N#C/C(=C\c1ccc(N2CCOCC2)o1)C(=O)Nc1ccc(O)cc1,31,11,61*,58*,12,21,19*,22,28*
S=C1NCN(CCc2ccccc2)CN1,14,17,33,87*,-2,101*,22*,46,0
CCOc1ccc(S(=O)(=O)NCc2cccnc2)cc1C(C)C,-21,-10,26,1,-17,.,.,.,.
CCCCN(C)CCCNC(=O)C1(O)c2ccccc2NC(=O)N1c1ccc(Cl)cc1 (stereo not given),-6,7,1,-1,8,.,.,.,.
O=C1N[C@@H](c2ccccc2)COC(=O)[C@H](Cc2ccc(F)cc2)C/C=C\C[C@H]1CC(=O)N(CCO)Cc1ccccc1,18,.,.,6,.,.,.,.,.
O=C(Nc1ccc(S(=O)(=O)Nc2ncccn2)cc1)C1=COCCO1,-8,4,16,0,6,.,.,.,.
O=C(C(=O)N1CCc2ccccc2C1)c1cn(CC(=O)N2CCOCC2)c2ccccc12,-6,-10,14,75*,-13,39*,5,-1,8
SMILES,TAAR1 antag,CHO parental Ca,OX1R antag-1,TAAR1 ag,OX1R antag-2,TAAR1 ag conf,Ga16 nonsel ag,TAAR1 desensitize,Ga16 nonsel ant
CCN=C1SC(CC(=O)NCC)C(=O)N1CC (stereo not given),0,5,16,6,-15,.,.,.,.
CCCCc1c(Cc2ccccc2)ncn1CCc1ccccc1OC,55*,.,.,49*,.,68*,7,60*,56*
Cc1cc(NC(=O)CCc2c[nH]c3ccccc23)ccc1Nc1cccnc1,26,.,.,7,.,.,.,.,.
O=C(c1cc(COc2ccc3ncccc3c2)on1)N1CCCC1,-24,20,29,5,2,.,.,.,.
S=C(Nc1ccc(Oc2ccccc2)cc1)NC1CCCCCC1,24,6,17,5,-6,.,.,.,.
O=C(OCC(=O)N1CCCc2ccccc21)c1ccc(S(=O)(=O)C(F)F)cc1,1,-1,12,11,-18,.,.,.,.
O=C(COC(=O)CCC1CCCC1)Nc1ccc(Cl)cn1,24,4,5,46*,-25,1,0,9,15
CCN1C(=O)/C(=C/c2ccc(OCc3ccc(C(=O)O)cc3)c(Cl)c2)NC1=S,96*,3,-11,100*,-10,32,36*,76*,68*
CCOn1c(=O)c(-c2ccccc2)[n+]([O-])c2ccccc21,-8,1,25,2,-27,.,.,.,.
Cc1ccc(NC(=O)N2CCc3ccccc32)cc1,-2,1,6,-3,-14,.,.,.,.
COC(=O)[C@]12C[C@H](CC(=O)NCCc3ccccc3OC)C(=O)N(Cc3ccccc3)C1=C[C@H](C(C)(C)C)O[C@@H]2C,54*,.,.,65*,.,80*,4,53*,6
NC[C@@H]1O[C@H](C23CC4CC(CC(C4)C2)C3)Cc2c1ccc(O)c2O,71*,17,13,68*,12,109*,13*,88*,29*
O=C1c2ccccc2C(Nc2ccc3c(c2)OCCO3)N1Cc1ccccc1 (stereo not given),.,-6,15,.,-7,.,.,.,.
CCOc1ccccc1CN1CCCC(CNC(=O)Cc2ccc(OC)cc2)C1 (stereo not given),4,-29,-4,-1,-35,.,.,.,.
CC1NC(=O)NC1CCCCCC(=O)NCCc1ccccc1 (stereo not given),40,-10,2,48*,11,78*,8,74*,5
COc1ccccc1NS(=O)(=O)c1cccc(NC(=O)Nc2ccc(Cl)cc2)c1,76*,82*,52*,56*,51*,46*,19*,93*,58*
